These results are taken from article PMC5665024 (Chemical research in toxicology, 2017).

The target in data set [1] is T1, human DNA polymerase η (pol η) (Homo sapiens, UniProt Q9Y253).
T1 sequence (Q9Y253 1-713): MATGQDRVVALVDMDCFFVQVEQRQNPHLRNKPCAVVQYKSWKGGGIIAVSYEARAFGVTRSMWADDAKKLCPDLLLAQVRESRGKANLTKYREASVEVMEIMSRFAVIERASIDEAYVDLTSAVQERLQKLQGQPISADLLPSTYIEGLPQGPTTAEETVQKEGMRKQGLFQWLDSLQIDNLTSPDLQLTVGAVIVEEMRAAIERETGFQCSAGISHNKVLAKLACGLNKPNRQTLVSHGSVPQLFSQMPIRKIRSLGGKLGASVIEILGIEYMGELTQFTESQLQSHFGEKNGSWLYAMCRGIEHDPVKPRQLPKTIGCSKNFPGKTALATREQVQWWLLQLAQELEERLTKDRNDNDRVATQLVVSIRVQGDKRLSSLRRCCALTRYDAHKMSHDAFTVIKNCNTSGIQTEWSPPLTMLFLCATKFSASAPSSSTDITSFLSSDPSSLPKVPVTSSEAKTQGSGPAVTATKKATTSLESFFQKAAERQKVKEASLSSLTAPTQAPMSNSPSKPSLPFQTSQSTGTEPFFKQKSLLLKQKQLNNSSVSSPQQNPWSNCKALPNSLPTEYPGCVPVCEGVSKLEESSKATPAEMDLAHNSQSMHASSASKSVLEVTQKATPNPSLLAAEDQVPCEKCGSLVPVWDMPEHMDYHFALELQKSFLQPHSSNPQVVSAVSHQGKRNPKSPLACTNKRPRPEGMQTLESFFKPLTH
Kind of data set: Steady-state primer extension assay, pol η. Format: biochemical.

A further data set has as its system UACC903 cells. Kind of data set: MTS assay of cell proliferation, UACC903. Format: cell-based, human. Conditions: for IC50: Homo sapiens; for −log(IC50) (95% CI): tested compound alone. A digest of the protocol: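 Cells grown in DMEM with 10% FBS at 37 °C and 5% CO2. Plated at 5 × 10^3 per well, grown 24 h, then exposed 24 or 72 h to test compound alone or in pairs: 10 μM bleomycin-type or 250 μM alkylating agent added to the lignan, or 10 μM lignan added to either. DMSO 0.2% final; vehicle controls. MTS/PMS for 4 h; A492; cell-free background. Triplicate; IC50 fit, 95% CI.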
In general terms: Formazan colour is commonly taken as a measure of viable cells.

For another data set, the target named is pol β (Homo sapiens, UniProt P06746). Kind of data set: Presteady-state burst kinetics. Format: biochemical. Conditions: modeling with a noncompetitive inhibition scheme (Figure S10).
The subject of the next data set is rats. Conditions: dose of 100 mg/kg; cited from earlier work.

Where two headings read alike, the source gives them in different places.

With `C=CCc1ccc(O)c(-c2ccc(O)c(CC=C)c2)c1` [HNL, 2-(4-hydroxy-3-prop-2-enyl-phenyl)-4-prop-2-enyl-phenol], the IC50 in data set [1] is 10 µM; in the data set with UACC903 cells (UACC-903, 24 h, read-out: −log(IC50) (95% CI), UACC903, 24 h, tested compound alone (converted)) it was 25.1 µM; in the data set on UACC903 cells (UACC-903, 72 h, read-out: −log(IC50) (95% CI), UACC903, 72 h, tested compound alone (converted)) it was 15.8 µM. In addition, in data set [1], the Ki is 20 µM. Besides, the α in data set [1] (eq 3, factor on Km/Ki, 95% confidence limits) was 0.49 (0.12, 0.85). In addition, in data set [1] (eq 3, residual catalysis with HNL bound, 95% confidence limits), the β is 0.03 (–0.10, 0.15). Also, the “inhibition mechanism versus dCTP” value in data set [1] (steady-state kinetic analysis) is given as “linear mixed-type noncompetitive”. Besides, the “−log(IC50) (95% CI)” value in the data set on UACC903 cells (UACC903, 24 h) is 4.6 (4.47, 4.8); in the data set on UACC903 cells (UACC903, 72 h) it was 4.8 (4.65, 4.9). Besides, the “honokiol off rate constant” value at pol β turned out to be 0.16 s⁻¹. Further, the “toxicity and side effects in rats” value in the data set with rats is “nontoxic with no side effects”.

The term IC50 denotes the concentration needed to halve the response being measured. In general, Ki refers to a dissociation constant, usually derived from enzyme kinetics or from competition with a known ligand. The low end stands for higher affinity, the high end for lower affinity.
